Compound activity from PubChem BioAssay.
Pemphigus Ab inh: inhibitors of pemphigus antibody binding to DSG3, primary screen, biochemical, bead-based, flow cytometry, scFv-GFP; Desmoglein-3 (Homo sapiens), P32926; DSG3-coupled beads, scFv-anti-DSG3-GFP binding; hits give low values; binding (percent of control), % at 10 µM; 310,000 tested, 0.48% active; AID 588358, 2011;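 active means binding more than 3 SD below its plate's average and above zero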;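 further: hits lower antibody fragment binding to DSG3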
Apaf1 inhib: inhibitors of human Apaf-1 apoptosome, primary screen, biochemical, DEVD-Rh110 fluorescence, uHTS; inhibition, % at 20 µM; 330,000 tested, 0.71% active; reconstituted apoptosome caspase-3 activity; Apoptotic protease-activating factor 1 (Homo sapiens), O14727; AID 489030, 2010; active means inhibition of at least 40% at 20 µM
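Medium: Hepes buffer, pH 7.5 / System: biochemical Apaf-1 apoptosome reconstitution / Measured by: Rh110 fluorescence, excitation 480 nm, emission 540 nm / Times: compound with Apaf-1, dATP, procaspase-3 30 min, then 50 min reaction, room temperature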
MEKK3 PB1 HTS: modulators of MEKK3-MEK5 PB1 binding, primary screen, biochemical, wildtype MEKK3, multiplex bead flow cytometry, Alexa488-MEK5; 290,000 tested, 1.4% active; binding response (% of control), % at 10 µM; bead-based flow cytometry, Alexa488-MEK5 binding to MEKK3; actives lie on both sides; 0 = blocked by unlabeled MEK5, 100 = vehicle; AID 1529, 2009;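 active means binding response more than 3 SD above or below the average of its plate-row segment, actives on both sides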;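 further: Alexa488 bead fluorescence after subtracting the streptavidin-only scavenger bead signal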
UBC13 polyUb: UBC13 polyubiquitin chain formation inhibitors, primary screen, biochemical, TR-FRET, uHTS | Ubiquitin-conjugating enzyme E2 N (Homo sapiens), P61088 | inhibition, % at 20 µM | 330,000 tested, 0.47% active | AID 485273, 2010; in the data active means inhibition above about 45%, passing the limit was not always enough
Target sequence (P61088 whole entry, looked up): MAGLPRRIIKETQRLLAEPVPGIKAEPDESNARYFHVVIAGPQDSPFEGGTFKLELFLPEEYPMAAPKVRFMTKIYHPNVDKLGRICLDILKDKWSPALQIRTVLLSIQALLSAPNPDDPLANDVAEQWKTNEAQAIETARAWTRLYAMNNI
MEKK2 mut-MEK5: MEK5 binding signal on mutant MEKK2 PB1, primary screen, biochemical, multiplex bead flow cytometry, Alexa488-MEK5; Alexa488-MEK5 binding to MEKK2 mutant; percent response, % at 10 µM; 290,000 tested, 0.35% active; in the data active means percent response above about 24%, passing the limit was not always enough
MEKK2 WT-MEK5: modulators of MEK5 binding to wildtype MEKK2, primary screen, biochemical, multiplex bead flow cytometry, Alexa488-MEK5. Mitogen-activated protein kinase kinase kinase 2 (Homo sapiens), Q9Y2U5. Alexa488-MEK5 binding to MEKK2 WT; actives lie on both sides. binding response (% of control), % at 10 µM. 290,000 tested, 1.1% active. AID 1531, 2009; in the data active means binding response below about 67% or above about 130%
MEKK2wt confirm: modulators of MEK5 binding to wildtype MEKK2, confirmation, biochemical, single concentration, multiplex bead flow cytometry; shares compounds with MEKK3 PB1 HTS; Alexa488-MEK5 binding to MEKK2 WT; actives lie on both sides; binding response (% of control), % at 10 µM; 5,900 tested, 2.4% active; AID 1892, 2009; in the data active means binding response below about 16% or above about 210%; inactive means in between
MEKK2mut confirm: mutant MEKK2 PB1-MEK5 binding signal retest – biochemical, single concentration, multiplex bead flow cytometry, confirmation; shares compounds with MEKK3 PB1 HTS; Alexa488-MEK5 binding to MEKK2 mutant; 5,900 tested, 2% active; percent response, % at 10 µM; in the data active means percent response mostly above about 71%, no sharp cut-off; inactive means mostly below about 38%;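 further: higher means compound restores mutant binding toward wildtype level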
MEKK3-MEK5 inh: MEKK3 wild-type PB1 binding to MEK5, inhibitors, confirmation, biochemical, bead multiplex flow cytometry, single concentration, wildtype. shares compounds with MEKK3 PB1 HTS. Alexa488-MEK5 binding to MEKK3; hits give low values. binding response (% of control), % at 10 µM. 5,900 tested, 1.8% active;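 active means binding response below 72% of control, or above a set upper limit, though filed actives all read lower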
A number is an active result; n = inactive; x = no result shown; [ ] = remark or other dose. Only some compounds are listed: those with a hit (about 3.2% of all), similar ones and a draw of the others.

SMILES	Pemphigus Ab inh	Apaf1 inhib	MEKK3 PB1 HTS	UBC13 polyUb	MEKK2 mut-MEK5	MEKK2 WT-MEK5	MEKK2wt confirm	MEKK2mut confirm	MEKK3-MEK5 inh
CS(=O)(=O)c1ncc(Cl)c(C(=O)Nc2ccc(OC(F)F)cc2)n1	n	n	n	n	n	n	x	x	x
COc1ccc(C2NCCc3c2[nH]c2ccccc32)cc1COc1ccc(F)cc1 (stereo unspecified)	n	n	62[inhibitor]	47	n	140	n	n	n
Cc1ccc(SCC(=O)OCC(=O)Nc2ccc3[nH]c(=O)[nH]c3c2)cc1C	n	n	x	n	x	x	x	x	x
O=C(COC(=O)CSc1nnc(-c2ccc(Cl)cc2)o1)NCc1ccc2c(c1)OCO2	n	n	81[inhibitor]	n	n	n	n	n	n
Cc1ccc(NS(=O)(=O)c2cccc3nsnc23)cc1[N+](=O)[O-]	n	n	n	n	n	n	x	x	x
O=C(NCC1CCCO1)C(c1cccs1)N(Cc1cccs1)C(=O)Cn1nnc(-c2cccs2)n1 (stereo unspecified)	n	n	66.0[inhibitor]	n	n	-2.0	n	n	n
Nc1c(Cl)cc(N=Nc2ccccc2)cc1Cl	n	x	x	x	x	x	x	x	x
COc1ccc(/C=N/n2nnnc2N)c(OC)c1	n	n	n	n	n	n	x	x	x
CCCCn1c(N)c(N(CC(C)C)C(=O)CSCc2ccc(Cl)c(Cl)c2)c(=O)[nH]c1=O	n	n	x	n	x	x	x	x	x
CC1CCCN(CCOCCSc2ccccc2)C1 (stereo unspecified)	n	n	133.0	n	n	n	n	n	n
COCCCNC(=O)Cn1cc(/C=C(\C#N)C(=O)NC2CC2)c2ccccc21	n	n	n	n	n	n	x	x	x
Cc1cc(C)n2c(SCC(=O)Nc3cccc(S(N)(=O)=O)c3)nnc2n1	n	n	x	n	x	x	x	x	x
Cc1ccc(N(C(=O)CNC(=O)c2ccco2)C(C(=O)NCC2CCCO2)c2ccccc2)cc1 (stereo unspecified)	n	n	n	n	n	n	x	x	x
COc1ccc(NC(=O)Cc2c(F)cccc2Cl)c(OC)c1	n	n	1.0[inhibitor]	n	n	3.0[inhibitor]	n	n	n
O=C(Nc1ccc(C(=O)NCC2CCN(Cc3ccccc3F)CC2)cc1)C1=CSCCO1	n	n	n	n	n	n	x	x	x
O=C(O)CCC(=O)N1N=C(c2ccccc2)CC1c1ccc2nccnc2c1 (stereo unspecified)	n	n	n	n	n	n	x	x	x
CCCn1c(C)nc2c(c1=O)c1nc3ccccc3nc1n2CCC1=CCCCC1	n	n	n	n	n	n	x	x	x
COc1cc(OC)cc(C(=O)NCCS(=O)(=O)N2CCN(Cc3ccccc3)CC2)c1	n	n	x	n	x	x	x	x	x
C/C=C(\C)C(=O)NCCN1C2=NC[C@@H](C)N2C[C@@H]1Cc1ccc(OC)cc1	n	n	n	n	n	n	x	x	x
Cc1ccc(NC(=O)Cn2cnc3c(NCc4ccccc4)ncnc32)cc1C	n	n	x	x	x	x	x	x	x
N#C/C(=N\Nc1ccccc1)C(=N)N1CCOCC1	n	n	130.0	n	n	n	n	n	n
Cc1cccc(/C=N/n2c(-c3cc(-c4ccccc4)n[nH]3)n[nH]c2=S)c1	n	n	138	n	n	n	n	n	n
COc1ccc2[nH]cc(CCNC(C)=O)c2c1	n	n	n	n	44.0	n	n	n	n
C=CCc1ccccc1OCC(=O)O	n	n	45[inhibitor]	n	n	n	n	n	n
Cc1cc(C(=O)COc2ccc3ccc(=O)oc3c2)c(C)n1Cc1cccs1	n	n	142	n	n	n	n	n	n
SMILES	Pemphigus Ab inh	Apaf1 inhib	MEKK3 PB1 HTS	UBC13 polyUb	MEKK2 mut-MEK5	MEKK2 WT-MEK5	MEKK2wt confirm	MEKK2mut confirm	MEKK3-MEK5 inh
COc1ccccc1C(=O)Nc1ccc(S(=O)(=O)N2CCOCC2)cc1	x	n	n	n	24	n	n	n	n
Cc1oc(C)c(C(=O)O)c1C(=O)O	n	n	45[inhibitor]	n	n	n	n	n	n
COC(=O)C1=C(NC(=O)c2ccccc2C)CCS1	n	n	46.0[inhibitor]	n	n	n	n	n	n
CC1=C(C)CC2C(C1)C(=O)c1ccc(Br)cc1S2(=O)=O (stereo unspecified)	n	n	x	n	x	x	x	x	x
C/C(=N\NC(=O)COc1cccc2ccccc12)c1cccs1	n	n	n	n	n	n	x	x	x
CCOC(=O)c1sc2nc3c(SCCC#N)cc(C(=O)c4cc(F)ccc4O)cn3c(=O)c2c1C	n	n	n	n	n	n	x	x	x
CCOC(=O)C(=NCCOC)NNc1cc(Cl)ccc1Cl	n	n	140	n	n	n	n	n	n
CS(=O)(=O)NN1C(=O)c2ccccc2NC1c1cc2ccccc2nc1Cl (stereo unspecified)	n	n	132	n	n	n	n	n	n
Cc1ccc(S(=O)(=O)Nc2ccccc2N=Cc2ccc([N+](=O)[O-])cc2[N+](=O)[O-])cc1	n	x	x	x	x	x	x	x	x
CCOC(=O)C(=CNc1ccc(NC2=NCC(C)S2)cc1)C(=O)OCC (stereo unspecified)	n	x	138.0	x	n	n	n	n	n
CCOC(=O)c1ccccc1-n1c(C)cc(C2N=C(N)Nc3nc4ccccc4n32)c1C (stereo unspecified)	n	n	n	n	n	146	n	n	n
COC(=O)Cn1c(N2CCCC2)nc2c1c(=O)n(C)c(=O)n2C	n	n	n	n	30	n	n	n	n
CCOC(=O)N1CCN(Cc2ccc(OCC(O)CN3CCCCC3)cc2)CC1 (stereo unspecified)	n	n	n	n	n	n	x	x	x
Cc1cc(Cl)ccc1NC(=O)CCC(=O)O	n	n	135	n	n	n	n	n	n
C=CCN1C(=O)c2ccc(C(=O)OCC(=O)Nc3ccc(S(N)(=O)=O)cc3)cc2C1=O	n	n	x	n	x	x	x	x	x
C=CCNC(=O)NC(=O)CN1C(=O)NC(c2ccccc2)(c2ccccc2)C1=O	n	n	n	n	n	n	x	x	x
